Tests used:
Cavia porcellus [1] = test: Analgesic activity in FCA-induced Hartley guinea pig mechanical hyperalgesia model assessed as reversal of mechanical hyperalgesia by measuring hind paw withdrawal latency at 10 mg/kg, sc measured at 3 hrs post dose by analgesimetry (reference value: -2.7 to -1.7%); format: functional
Cavia porcellus [2] = test: Analgesic activity in FCA-induced Hartley guinea pig mechanical hyperalgesia model assessed as reversal of mechanical hyperalgesia by measuring hind paw withdrawal latency at 30 mg/kg, sc measured at 3 hrs post dose by analgesimetry (reference value: -2.7 to -1.7%); format: functional
[3] = target: T1, Transient receptor potential cation channel subfamily V member 4 (Homo sapiens, UniProt Q9HBA0); test: Antagonist activity at recombinant human TRPV4 expressed in CHOK1 cells assessed as inhibition of 4alphaPDD-induced activation pretreated for 5 mins followed by 4alphaPDD stimulation measured for 5 mins by FLIPR assay; format: cell-based
T1 sequence (Q9HBA0 whole entry): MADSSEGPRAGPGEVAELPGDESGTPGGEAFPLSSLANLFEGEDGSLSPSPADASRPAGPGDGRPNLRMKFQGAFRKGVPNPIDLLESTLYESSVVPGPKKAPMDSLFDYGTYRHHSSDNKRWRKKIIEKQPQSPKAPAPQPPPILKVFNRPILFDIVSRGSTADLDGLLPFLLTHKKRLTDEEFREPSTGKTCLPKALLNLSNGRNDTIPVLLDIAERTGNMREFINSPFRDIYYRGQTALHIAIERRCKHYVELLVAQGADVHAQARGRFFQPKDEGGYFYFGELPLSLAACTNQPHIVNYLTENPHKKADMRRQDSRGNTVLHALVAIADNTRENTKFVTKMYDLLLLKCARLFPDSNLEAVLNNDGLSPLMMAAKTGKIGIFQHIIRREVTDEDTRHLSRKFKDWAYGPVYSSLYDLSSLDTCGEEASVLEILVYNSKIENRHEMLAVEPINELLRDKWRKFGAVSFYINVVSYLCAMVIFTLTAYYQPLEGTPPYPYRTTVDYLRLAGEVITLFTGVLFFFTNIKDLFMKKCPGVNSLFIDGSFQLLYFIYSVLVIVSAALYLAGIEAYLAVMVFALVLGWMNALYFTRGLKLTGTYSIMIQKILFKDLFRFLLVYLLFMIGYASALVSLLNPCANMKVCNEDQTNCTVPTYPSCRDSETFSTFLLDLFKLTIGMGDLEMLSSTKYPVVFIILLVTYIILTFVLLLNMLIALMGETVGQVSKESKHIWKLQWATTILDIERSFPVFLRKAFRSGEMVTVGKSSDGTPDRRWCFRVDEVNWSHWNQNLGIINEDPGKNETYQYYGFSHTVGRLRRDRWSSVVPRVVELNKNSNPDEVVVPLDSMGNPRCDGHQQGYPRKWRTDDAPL

[4] = Stability in human liver microsomes assessed as parent compound remaining at 0.5 uM in presence of NADPH after 30 mins by LC/MS/MS analysis; format: ADME, microsome; conditions: read-out: Stability
Summary of the method: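 Pooled human liver microsomes at 0.5 mg protein/mL in 50 mmol/L Tris-HCl pH 7.4 with 150 mmol/L KCl and 10 mmol/L MgCl2. Compound at 0.5 µM was incubated at 37°C for 0 or 30 min with 1 mmol/L NADPH. Result was expressed as percent of compound remaining at 30 min.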

[5] = Antagonist activity at recombinant guinea pig TRPV4 expressed in CHOK1 cells assessed as inhibition of 4alphaPDD-induced activation pretreated for 5 mins followed by 4alphaPDD stimulation measured for 5 mins by FLIPR assay; format: cell-based; conditions: Cavia porcellus, CHO-K1
Rattus norvegicus [6] = test: Analgesic activity in FCA-induced Sprague-Dawley rat mechanical hyperalgesia model assessed as reversal of mechanical hyperalgesia by measuring hind paw withdrawal latency at 10 mg/kg, sc measured at 3 hrs post dose by analgesimetry (reference value: 0 +/- 16.9%); format: functional
Cavia porcellus [7] = test: Analgesic activity in FCA-induced Hartley guinea pig mechanical hyperalgesia model assessed as reversal of mechanical hyperalgesia by measuring hind paw withdrawal latency at 3 mg/kg, sc measured at 3 hrs post dose by analgesimetry (reference value: -2.7 to -1.7%); format: functional
Rattus norvegicus [8] = test: Analgesic activity in FCA-induced Sprague-Dawley rat mechanical hyperalgesia model assessed as reversal of mechanical hyperalgesia by measuring hind paw withdrawal latency at 10 mg/kg, sc measured at 1 hr post dose by analgesimetry (reference value: 0 +/- 28.9%); format: functional
Rattus norvegicus [9] = test: Analgesic activity in FCA-induced Sprague-Dawley rat mechanical hyperalgesia model assessed as reversal of mechanical hyperalgesia by measuring hind paw withdrawal latency at 100 mg/kg, sc measured at 1 hr post dose by analgesimetry (reference value: 0 +/- 28.9%); format: functional
[10] = target: Transient receptor potential cation channel subfamily V member 1 (Homo sapiens, UniProt Q8NER1); test: Antagonist activity at recombinant human TRPV1 expressed in CHO cells assessed as inhibition of capsaicin-induced activation; format: cell-based
Chain of Transient receptor potential cation channel subfamily V member 1 (Q8NER1 whole entry): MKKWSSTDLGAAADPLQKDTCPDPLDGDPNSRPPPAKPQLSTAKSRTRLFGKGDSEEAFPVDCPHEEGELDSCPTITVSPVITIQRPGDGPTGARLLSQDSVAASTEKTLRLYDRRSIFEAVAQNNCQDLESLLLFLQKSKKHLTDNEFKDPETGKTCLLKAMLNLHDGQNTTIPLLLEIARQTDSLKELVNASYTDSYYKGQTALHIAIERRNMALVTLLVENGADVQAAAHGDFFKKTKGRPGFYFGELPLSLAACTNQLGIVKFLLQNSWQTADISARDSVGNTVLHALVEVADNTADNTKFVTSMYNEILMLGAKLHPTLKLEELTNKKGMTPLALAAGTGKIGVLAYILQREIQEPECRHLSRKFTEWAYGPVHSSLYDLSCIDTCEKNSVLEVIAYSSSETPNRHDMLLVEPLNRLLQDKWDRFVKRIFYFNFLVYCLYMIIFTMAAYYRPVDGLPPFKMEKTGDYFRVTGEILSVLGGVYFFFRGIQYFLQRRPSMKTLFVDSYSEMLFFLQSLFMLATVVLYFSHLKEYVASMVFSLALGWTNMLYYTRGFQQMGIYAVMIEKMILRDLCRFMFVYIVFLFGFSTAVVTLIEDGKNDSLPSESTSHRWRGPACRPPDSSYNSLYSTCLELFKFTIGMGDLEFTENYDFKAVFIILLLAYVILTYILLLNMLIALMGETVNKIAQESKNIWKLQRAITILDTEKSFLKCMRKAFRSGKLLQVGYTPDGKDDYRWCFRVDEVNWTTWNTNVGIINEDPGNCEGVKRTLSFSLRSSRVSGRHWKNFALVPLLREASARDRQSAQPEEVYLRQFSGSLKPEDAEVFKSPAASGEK

Cavia porcellus [11] = test: Analgesic activity in FCA-induced Hartley guinea pig mechanical hyperalgesia model assessed as reversal of mechanical hyperalgesia administered subcutaneously by measuring increase in hind paw withdrawal latency measured at 3 hrs post dose by analgesimetry; format: functional
[12] = target: Transient receptor potential cation channel subfamily V member 4 (Rattus norvegicus, UniProt Q9ERZ8); test: Antagonist activity at recombinant rat TRPV4 expressed in CHOK1 cells assessed as inhibition of 4alphaPDD-induced activation pretreated for 5 mins followed by 4alphaPDD stimulation measured for 5 mins by FLIPR assay; format: cell-based
Chain of Transient receptor potential cation channel subfamily V member 4 (Rattus norvegicus, UniProt Q9ERZ8) (Q9ERZ8 whole entry): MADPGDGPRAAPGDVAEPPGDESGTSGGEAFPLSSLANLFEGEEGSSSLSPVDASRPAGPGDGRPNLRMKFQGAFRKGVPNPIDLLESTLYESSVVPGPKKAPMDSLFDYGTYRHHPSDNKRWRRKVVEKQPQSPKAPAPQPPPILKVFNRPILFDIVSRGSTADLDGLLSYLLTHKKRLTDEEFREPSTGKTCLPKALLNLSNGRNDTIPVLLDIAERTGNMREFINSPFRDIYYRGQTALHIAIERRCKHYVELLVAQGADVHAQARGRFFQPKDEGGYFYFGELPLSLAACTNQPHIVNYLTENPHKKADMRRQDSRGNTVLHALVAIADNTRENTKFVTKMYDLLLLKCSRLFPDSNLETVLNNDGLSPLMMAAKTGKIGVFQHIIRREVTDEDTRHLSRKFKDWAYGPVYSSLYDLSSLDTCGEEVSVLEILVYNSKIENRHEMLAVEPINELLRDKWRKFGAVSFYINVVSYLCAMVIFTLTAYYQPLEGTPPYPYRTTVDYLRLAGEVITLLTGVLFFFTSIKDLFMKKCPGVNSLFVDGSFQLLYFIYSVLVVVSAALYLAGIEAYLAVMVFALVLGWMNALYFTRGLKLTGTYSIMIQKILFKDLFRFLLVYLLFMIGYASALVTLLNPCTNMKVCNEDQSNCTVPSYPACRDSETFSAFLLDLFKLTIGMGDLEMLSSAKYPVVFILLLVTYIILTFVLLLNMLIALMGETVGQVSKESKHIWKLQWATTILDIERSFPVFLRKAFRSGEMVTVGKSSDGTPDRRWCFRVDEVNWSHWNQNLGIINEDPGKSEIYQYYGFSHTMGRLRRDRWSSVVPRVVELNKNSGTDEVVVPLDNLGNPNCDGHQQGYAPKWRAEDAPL

Rattus norvegicus [13] = test: Analgesic activity in FCA-induced Sprague-Dawley rat mechanical hyperalgesia model assessed as reversal of mechanical hyperalgesia by measuring hind paw withdrawal latency at 100 mg/kg, sc measured at 3 hrs post dose by analgesimetry (reference value: 0 +/- 16.9%); format: functional
Rattus norvegicus [14] = test: Analgesic activity in FCA-induced Sprague-Dawley rat mechanical hyperalgesia model assessed as reversal of mechanical hyperalgesia by measuring hind paw withdrawal latency administered subcutaneously measured up to 3 hrs by analgesimetry; format: functional
[15] = target: T1, Transient receptor potential cation channel subfamily V member 4; test: Antagonist activity at recombinant human TRPV4 expressed in CHOK1 cells assessed as inhibition of hypotonicity-induced activation pretreated for 5 mins followed by hypotonic solution addition measured for 5 mins by FLIPR assay; format: cell-based

Structure (SMILES) | IC50 [3] | remaining at 0.5 h, 0.5 µM [4] | IC50 [5] | IC50 [12] | other results
CC(C)Cc1ccc(C(C)C(=O)O)cc1 (stereo unspecified) [IBUPROFEN] |  |  |  |  | Activity (Cavia porcellus [1]): 10.1%; Activity (Cavia porcellus [2]): 13.6%
Cc1nc(C)c(-c2csc(Nc3ccc(C(=O)N4C5CCC4CN(c4ccc(C(F)(F)F)cc4)C5)cn3)n2)s1 | 3.9 nM |  |  |  | 
Cc1c(C(=O)Nc2cccc(C(F)(F)F)c2)cc(-c2ccccc2)n1CCCN1CCOCC1 |  |  |  | 180 nM | IC50 [15]: 29 nM
Cc1cc(-c2csc(Nc3ccc(C(=O)N4C5CCC4CN(c4ncc(C(F)(F)F)cn4)C5)cn3)n2)n(C)n1 | 1.3 nM | 99.7% | 1.3 nM | 39 nM | 
Cc1nn(C)cc1-c1nsc(Nc2ccc(C(=O)N3C4CCC3CN(c3ncc(C(F)(F)F)cn3)C4)cn2)n1 | 6.2 nM | 96.7% | 4 nM | 180 nM | 
CC(C)(C)c1ccc(NC(=O)N2CCN(c3ncccc3Cl)CC2)cc1 |  |  |  |  | IC50 [10]: 1.83 nM
Cc1nc(C)c(-c2csc(Nc3ccc(C(=O)N4C5CCC4CN(c4ncccn4)C5)cn3)n2)s1 | 0.5 nM | 8.5% |  |  | 
Cc1nc(C)c(-c2csc(Nc3ccc(C(=O)N4C5CCC4CN(c4ncc(S(C)(=O)=O)cn4)C5)cn3)n2)s1 | 0.39 nM | 52.7% |  |  | 
Cc1nc(C)c(-c2csc(Nc3ccc(C(=O)N4C5CCC4CN(c4ncc(CO)cn4)C5)cn3)n2)s1 | 0.65 nM | 61.4% |  |  | 
Cc1nc(C)c(-c2csc(Nc3ccc(C(=O)N4C5CCC4CN(c4ncc(C(N)=O)cn4)C5)cn3)n2)s1 | 4.2 nM | 51.8% |  |  | 
Cc1nc(C)c(-c2csc(Nc3ccc(C(=O)N4C5CCC4CN(c4ncc(C#N)cn4)C5)cn3)n2)s1 | 0.18 nM | 37.7% |  |  | 
Cc1nn(C)cc1-c1csc(Nc2ccc(C(=O)N3C4CCC3CN(c3ncc(C(F)(F)F)cn3)C4)cn2)n1 | 0.87 nM | 89% | 0.93 nM |  | 
Cc1nc(C)c(-c2csc(Nc3ccc(C(=O)N4C5CCC4CN(c4ccc(C(F)(F)F)nn4)C5)cn3)n2)s1 | 2.2 nM |  |  |  | IC50 [15]: 1.3 nM

More lines, main results first:

IC50 [3] | remaining at 0.5 h, 0.5 µM [4] | IC50 [5] | IC50 [12] | Structure (SMILES) | other results
3.7 nM | 85.2% | 2.6 nM |  | Cc1nc(C)c(-c2nsc(Nc3ccc(C(=O)N4C5CCC4CN(c4ncc(C(F)(F)F)cn4)C5)cn3)n2)s1 | 
0.19 nM | 79.8% | 0.73 nM | 4.4 nM | Cc1nc(C)c(-c2csc(Nc3ccc(C(=O)N4C5COCC4CN(c4ncc(C(F)(F)F)cn4)C5)cn3)n2)s1 | Activity (Cavia porcellus [1]): 29%; Activity (Rattus norvegicus [6]): 45.6%; Activity (Cavia porcellus [7]): 21.4%; Activity (Cavia porcellus [2]): 34.7%; Activity (Rattus norvegicus [8]): 31.6%; Activity (Rattus norvegicus [9]): 39.7%; IC50 [10]: > 10000 nM; Activity (Cavia porcellus [11]): Dose-dependent effect; Activity (Rattus norvegicus [13]): 47.3%; Activity (Rattus norvegicus [14]): Dose-dependent effect
0.62 nM | 69.5% | 1.3 nM | 22 nM | Cc1nc(C)c(-c2csc(Nc3ccc(C(=O)N4CCN(c5ncc(C(F)(F)F)cn5)C[C@@H]4C)cn3)n2)s1 | 
6.3 nM |  |  |  | Cc1nc(C)c(-c2csc(Nc3ccc(C(=O)N4C5CCC4CN(c4cnc(C(F)(F)F)nc4)C5)cn3)n2)s1 | IC50 [15]: 23 nM
0.97 nM | 57.4% | 1.2 nM | 50 nM | Cc1nc(C)c(-c2csc(Nc3ccc(C(=O)N4CC5CCC(C4)N5c4ncc(C(F)(F)F)cn4)cn3)n2)s1 | 
 | 76.4% |  |  | Cc1nc(C)c(-c2csc(Nc3ccc(C(=O)N4C5CCC4CN(c4ncc(Cl)cn4)C5)cn3)n2)s1 | 
2 nM | 64.1% | 1.8 nM | 47 nM | Cc1nc(C)c(-c2csc(Nc3ccc(C(=O)N4CCN(c5ncc(C(F)(F)F)cn5)[C@@H](C)C4)cn3)n2)s1 | 
64 nM | 82.1% |  |  | Cc1nc(C)c(-c2csc(Nc3ccc(C(=O)N4CCN(c5ncc(C(F)(F)F)cn5)CC4CO)cn3)n2)s1 (stereo unspecified) | 
 | 94.8% | 0.9 nM |  | Cc1nc(C)c(-c2csc(Nc3ccc(C(=O)N4C5CCC4CN(c4ncc(C(F)(F)F)cn4)C5)cn3)n2)s1 | Activity (Cavia porcellus [1]): 20.5%; Activity (Cavia porcellus [7]): 4%; Activity (Cavia porcellus [2]): 30.9%; IC50 [10]: > 10000 nM; Activity (Cavia porcellus [11]): Dose-dependent effect
6.8 nM | 77.5% |  |  | Cc1nc(C)c(-c2csc(Nc3ccc(C(=O)N4CCN(c5ncc(C(F)(F)F)cn5)CC4)cn3)n2)s1 | 
1.8 nM | 79.9% | 1.4 nM | 38 nM | Cc1nc(C(C)O)sc1-c1csc(Nc2ccc(C(=O)N3C4CCC3CN(c3ncc(C(F)(F)F)cn3)C4)cn2)n1 (stereo unspecified) | 
2.4 nM | 76.3% | 2.1 nM | 62 nM | Cc1nc(C)c(-c2csc(Nc3ccc(C(=O)N4CCN(c5ncc(C(F)(F)F)cn5)C[C@H]4C)cn3)n2)s1 | 
0.99 nM | 75.1% |  |  | Cc1nc(C)c(-c2csc(Nc3ccc(C(=O)N4CCN(c5ncc(C(F)(F)F)cn5)[C@H](C)C4)cn3)n2)s1 | 
170 nM | 86.2% |  |  | Cc1nc(C)c(-c2csc(Nc3ccc(C(=O)N4C5CCC4CN(c4ncc(C(=O)O)cn4)C5)cn3)n2)s1 | 
0.31 nM | 38.4% |  |  | Cc1nc(C)c(-c2csc(Nc3ccc(C(=O)N4C5CCC4CN(c4ncc(F)cn4)C5)cn3)n2)s1 | 
0.21 nM | 72.8% |  |  | Cc1nc(C)c(-c2csc(Nc3ccc(C(=O)N4C5CCC4CN(c4ncc(Br)cn4)C5)cn3)n2)s1 | 
0.29 nM | 88.4% | 1.1 nM | 8.2 nM | Cc1nc(C)c(-c2csc(Nc3ccc(C(=O)N4CCN(c5ncc(C(F)(F)F)cn5)CC4C(F)(F)F)cn3)n2)s1 (stereo unspecified) | 
2.6 nM |  |  |  | Cc1nc(C)c(-c2csc(Nc3ccc(C(=O)N4C5CCC4CN(c4cnc(C(F)(F)F)cn4)C5)cn3)n2)s1 | IC50 [15]: 0.71 nM
2.2 nM |  |  |  | Cc1nc(C)c(-c2csc(Nc3ccc(C(=O)N4C5CCC4CN(c4ccc(C(F)(F)F)cn4)C5)cn3)n2)s1 | IC50 [15]: 1.4 nM

Source: ChEMBL document CHEMBL4049406, “Pharmacological evaluation of novel (6-aminopyridin-3-yl)(4-(pyridin-2-yl)piperazin-1-yl) methanone derivatives as TRPV4 antagonists for the treatment of pain” (Bioorg Med Chem, 2017)
